Converted amounts (≈) assume the structure as drawn. The source made the active and inactive calls. The calls are words filed in the database; no cut-off is given here.
Tests used:
[1] = Solubility in water at 10 mg after 24 hrs by HPLC analysis; type: physicochemical
[2] = Apparent permeability from basolateral to apical side in human Caco2 cells at 10 uM after 2 hrs by LC-MS/MS analysis; type: ADME, cell-based; details: caco-2, 2 h
Bacillus subtilis = assay: Antibacterial activity against Bacillus subtilis ATCC 6051 incubated for 24 hrs under aerobic condition by MABA; type: functional; details: ATCC 6051, 24 h, read-out: MIC100
How it was run: (§1)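 Mid-log cultures at OD 0.5 were exposed to serial dilutions under aerobic conditions at 37 °C for 24 h. Resazurin was then added from a 0.08% stock for 1 h. MIC100 was the lowest concentration where the dye stayed blue (pink means growth). Absorbance was also read at 570 and 600 nm.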

Staphylococcus aureus [3] = assay: Bactericidal activity against Staphylococcus aureus BAA 1683 incubated for 24 hrs under aerobic condition by MABA; type: functional; details: BAA 1683, 24 h
Streptococcus pneumoniae [4] = assay: Antibacterial activity against Streptococcus pneumoniae ATCC 6301 incubated for 24 hrs under aerobic condition by MABA; type: functional; details: ATCC 6301, 24 h, read-out: MIC100; how it was run: as §1
Staphylococcus aureus [5] = assay: Antibacterial activity against Staphylococcus aureus ATCC 25923 incubated for 24 hrs under aerobic condition by MABA; type: functional; details: ATCC 25923, 24 h, read-out: MIC100; how it was run: as §1
[6] = test system: Mycobacterium tuberculosis; assay: Antibacterial activity against Mycobacterium tuberculosis; type: functional; details: read-out: MIC100
How it was run: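 Mtb H37Rv grown in 7H9/OADC at 37 °C with shaking to OD600 0.5. The 0.5-OD culture is exposed aerobically to serial dilutions for 15 days at 37 °C. Resazurin (0.02% stock) is then added for 4 h at 37 °C with shaking.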

[7] = Cmax in Balb/c mouse at 3 mg/kg, iv; type: ADME, organism-based; set-up: dose 3 mg/kg, route intravenous; details: in vivo
How it was run: (§2)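 Single IV dose of 3 mg/kg in BALB/c mice (n = 3). Serum concentration-time data were used to derive t1/2, Cmax and AUC over 0–24 h and to infinity.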

[8] = Half life in Balb/c mouse at 3 mg/kg, iv; type: ADME, organism-based; details: in vivo
How it was run: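 Single 3 mg/kg IV dose in three BALB/c mice; serum half-life is derived from the concentration–time profile.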

Erythrocyte = assay: Hemolytic activity in sheep erythrocytes after 2 hrs; type: ADME, cell-based; details: Ovis aries
How it was run: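 Washed heparinized sheep erythrocytes at 3% in buffer pH 7.4 were treated with 2–200 µg/mL for 2 h at 37 °C with gentle shaking. Triton X-100 (0.01–1%) was the positive control and PEG:H2O diluent the negative control. Released hemoglobin was read at OD540 and % hemolysis calculated against both controls.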

Escherichia coli [9] = assay: Inhibition of protein translation/transcription in Escherichia coli S30 cell extract at 0.5 ug/ml using circular DNA with pBESTluc after 60 mins by luciferase reporter gene assay; type: functional
How it was run: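 Coupled transcription/translation used E. coli S30 extract, amino acid mix and premix, with the pBESTluc template carrying firefly luciferase under the tac promoter. Compounds were added in DMSO and reactions were started with DNA. Incubation was 60 min at 37 °C, stopped on ice, and luciferase was read after adding assay substrate.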

Staphylococcus aureus [10] = assay: Bactericidal activity against Staphylococcus aureus BAA 44 incubated for 24 hrs under aerobic condition by MABA; type: functional; details: BAA 44, 24 h
[11] = test system: Mycobacterium tuberculosis; assay: Bactericidal activity against non-replicating Mycobacterium tuberculosis CDC1551 expressing tdTomato infected in mouse J774A.1 cells at 2 times MIC up to 72 hrs by DAPI staining based fluorescence microscopic method; type: functional, organism-based
How it was run: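 J774A.1 macrophages are seeded at 1×10^5 cells/well in chamber slides and infected with tdTomato-expressing Mtb CDC1551 at MOI ≈10. […] Imaging is by fluorescence confocal microscopy.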

Staphylococcus aureus [12] = assay: Bactericidal activity against Staphylococcus aureus BAA 2094 incubated for 24 hrs under aerobic condition by MABA; type: functional; details: BAA 2094, 24 h
Escherichia coli [13] = assay: Bactericidal activity against Escherichia coli ATCC 10798 incubated for 24 hrs under aerobic condition by MABA; type: functional; details: ATCC 10798, 24 h
Staphylococcus aureus [14] = assay: Antibacterial activity against Staphylococcus aureus BAA 2094 incubated for 24 hrs under aerobic condition by MABA; type: functional; details: BAA 2094, 24 h, read-out: MIC100
How it was run: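 Resazurin was then added from a 0.08% stock for 1 h. MIC100 was the lowest concentration where the dye stayed blue (pink means growth). Absorbance was also read at 570 and 600 nm.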

Staphylococcus aureus [15] = assay: Antibacterial activity against Staphylococcus aureus BAA 1683 incubated for 24 hrs under aerobic condition by MABA; type: functional; details: BAA 1683, 24 h, read-out: MIC100; how it was run: as §1
[16] = test system: Mycobacterium tuberculosis; assay: Antibacterial activity against Mycobacterium tuberculosis Erdman infected in Balb/c mouse assessed as reduction in bacterial load in lungs at 50 mg/kg, po for 3 weeks starting from 10 days post infection measured on day 21 post infection; type: functional, Erdman = ATCC 35801
How it was run: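 Female BALB/c mice, 7–8 weeks old, are aerosol-infected with Mtb Erdman. From day 10 they receive oral gavage in water for three weeks, in groups of 5. Lungs and spleens are harvested at day 21 post-infection and plated for CFU. Efficacy is the log10 reduction in lung burden versus untreated (vehicle) controls.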

Streptococcus pneumoniae [17] = assay: Bactericidal activity against Streptococcus pneumoniae ATCC 6301 incubated for 24 hrs under aerobic condition by MABA; type: functional; details: ATCC 6301, 24 h
[18] = Half life in Balb/c mouse at 30 mg/kg, po; type: ADME, organism-based; details: in vivo
How it was run: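 Single 30 mg/kg oral dose in six BALB/c mice; serum half-life and tmax are derived from the concentration–time profile.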

Escherichia coli [19] = assay: Antibacterial activity against Escherichia coli ATCC 10798 incubated for 24 hrs under aerobic condition by MABA; type: functional; details: ATCC 10798, 24 h, read-out: MIC100; how it was run: as §1
[20] = AUC (0 to infinity) in Balb/c mouse at 3 mg/kg, iv; type: ADME, organism-based; set-up: dose 3 mg/kg, route intravenous, time infinity; details: in vivo; how it was run: as §2
Mus musculus = assay: AUC (0 to 24 hrs) in Balb/c mouse at 3 mg/kg, iv; type: ADME, organism-based; set-up: time < 24 hr, dose 3 mg/kg, route intravenous; details: in vivo; how it was run: as §2
[21] = test system: Mycolicibacterium smegmatis; assay: Bactericidal activity against Mycobacterium smegmatis ATCC 607 incubated for 48 hrs under aerobic condition by MABA; type: functional; details: ATCC 607, 48 h
Klebsiella pneumoniae = assay: Antibacterial activity against Klebsiella pneumoniae ATCC 12019 incubated for 24 hrs under aerobic condition by MABA; type: functional; details: ATCC 12019, 24 h, read-out: MIC100; how it was run: as §1
[22] = test system: Mycobacterium tuberculosis; assay: Bactericidal activity against non-replicating Mycobacterium tuberculosis CDC1551 expressing tdTomato infected in mouse J774A.1 cells at 2 times MIC up to 72 hrs by UV-Visible spectroscopic method; type: functional, organism-based
How it was run: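 J774A.1 macrophages are seeded at […] cells/well in DMEM and incubated overnight at 37 °C. They are infected with saline-washed Mtb CDC1551-tdTomato (10^6 bacteria, MOI ≈10), and extracellular bacteria are washed off with PBS. Treatment is at 2×MIC, with fluorescence emission read at 581 nm at 24, 48, 72 and 96 h. Survivors are confirmed by serial dilution and plating on 7H11.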

Clostridioides difficile = assay: Bactericidal activity against Clostridium difficile ATCC 700057 incubated for 24 hrs […] by MABA; type: functional; details: ATCC 700057, 24 h

Compound: CC[C@]1(C)C[C@@H](OC(=O)CSC(C)(C)CNC(=O)[C@H](N)CC(C)C)[C@]2(C)[C@H](C)CC[C@]3(CC[C@@H](O)[C@H]32)[C@@H](C)[C@@H]1O
- solubility [1]: 104.7 mg/mL (≈ 180000 µM)
- Papp [2]: 18.3 ×10⁻⁶ cm/s
- MIC (Bacillus subtilis): 25 µg/mL (≈ 42.9 µM)
- MBC (Staphylococcus aureus [3]): > 25 µg/mL
- MIC (Streptococcus pneumoniae [4]): 25 µg/mL (≈ 42.9 µM)
- MIC (Staphylococcus aureus [5]): > 25 µg/mL
- MIC [6]: < 6.25 µg/mL
- Cmax [7]: 1910 ng/mL
- half-life [8]: 599 min
- IC50 (Erythrocyte): > 200 µM
- inhibition (Escherichia coli [9]): Active
- MBC (Staphylococcus aureus [10]): > 25 µg/mL
- Activity [11]: Active
- MBC (Staphylococcus aureus [12]): > 25 µg/mL
- MBC (Escherichia coli [13]): > 25 µg/mL
- MIC (Staphylococcus aureus [14]): > 25 µg/mL
- MIC (Staphylococcus aureus [15]): > 25 µg/mL
- log(activity) [16]: 0.03
- MBC (Streptococcus pneumoniae [17]): > 25 µg/mL
- half-life [18]: 241 min
- MIC (Escherichia coli [19]): 12.5 µg/mL (≈ 21.4 µM)
- AUC(0-inf) [20]: 1050 ng·h/mL
- AUC (Mus musculus): 993 ng·h/mL
- MBC [21]: 25 µg/mL (≈ 42.9 µM)
- MIC (Klebsiella pneumoniae): 12.5 µg/mL (≈ 21.4 µM)
- Activity [22]: Active
- MBC (Clostridioides difficile): 1.56 µg/mL (≈ 2.68 µM)

From ChEMBL document CHEMBL4229550, “An antimycobacterial pleuromutilin analogue effective against dormant bacilli” (Bioorg Med Chem, 2018)
